Laboratory results from ChEMBL document CHEMBL5329165, “Design, synthesis and biological evaluation of phenanthridine amide and 1,2,3-triazole analogues against Mycobacterium tuberculosis” (RSC Med Chem, 2023).
≈ marks a conversion by molar mass, not a printed value.

Legend:
[1] = tested on: Mycobacterium tuberculosis; test: Antimycobacterial activity against replicating Mycobacterium tuberculosis H37Rv ATCC 27294 incubated for 7 days by microplate alamar blue assay; assay type: functional; settings: H37Rv ATCC 27294, 168 h, time 7 day
Summary of the method: (§1)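 H37Rv (ATCC 27294) in 7H12 broth (7H9 with casitone, BSA, catalase, palmitic acid). Compounds from DMSO in twofold serial dilution; final inoculum 3 to 5 X10⁵ cells/mL; 7 days at 37°C. Resazurin plus Tween 80 added, 18–24 h more at 37°C. Fluorescence read at 530 nm excitation/590 nm emission. MIC is the lowest concentration giving 90% fluorescence reduction versus untreated bacteria.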

[2] = tested on: Mycobacterium tuberculosis; test: Antimycobacterial activity against non-replicating Mycobacterium tuberculosis H37Rv ATCC 27294 incubated for 10 days under anaerobic condition followed by treatment under aerobic condition and measured on day 11 by luminescence based low oxygen recovery assay; assay type: functional; settings: H37Rv ATCC 27294, 264 h, time 11 day
Summary of the method: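 Low-oxygen recovery assay with H37Rv carrying autoluminescent LuxABCDE plasmid, adapted to low oxygen. Cells in 7H12 broth, sonicated 15 s, inoculum 5 x 10⁵ to 2 x 10⁶ CFU/mL, with twofold compound dilutions. Anaerobic (<0.16% O₂; 10% H₂, 5% CO₂, N₂) at 37°C for 10 days, then 28 h aerobic recovery (5% CO₂ air). Luminescence read day 11; MIC at 90% signal reduction versus untreated controls.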

[3] = Cytotoxicity against human HepG2 cells assessed as reduction in cell viability by alamar blue assay; assay type: toxicity, cell-based
Summary of the method: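 HepG2 cells grown in Glutamax DMEM with 10% (v/v) FBS and antibiotics, seeded in 96-well plates at 37°C, 5% CO₂. Viability measured by Alamar Blue staining per manufacturer's protocol; CC₅₀ derived.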

[4] = tested on: Mycobacterium tuberculosis; test: Antibacterial activity against Mycobacterium tuberculosis H37Rv incubated for 7 days by alamar blue reagent based fluorescence plate reader analysis; assay type: functional; settings: 168 h, time 7 day; summary of the method: as §1
[5] = tested on: Mycobacterium tuberculosis; test: Antimycobacterial activity against Mycobacterium tuberculosis H37Ra by microplate alamar blue assay; assay type: functional
[6] = tested on: Mycobacterium tuberculosis; test: Antibacterial activity against Mycobacterium tuberculosis H37Rv ATCC 27294 by microplate alamar blue assay; assay type: functional; summary of the method: as §1
[7] = tested on: Mycobacterium tuberculosis; test: Antibacterial activity against Mycobacterium tuberculosis H37Rv; assay type: functional; summary of the method: as §1

Structure (SMILES) | MIC [1] [µM] | MIC [2] [µM] | CC50 [3] [µM] | other results
Nc1nc2ccccc2c2ccccc12 | 61.3 (≈ 11.9 µg/mL) | 62.1 (≈ 12.1 µg/mL) | 30.5 | –
Cc1ccc2nc(C)c(C(=O)NCCCC3CCCCC3)n2c1 | – | – | – | MIC [4]: 0.1 µM (≈ 0.0313 µg/mL)
O=C(Nc1nc2ccccc2c2ccccc12)c1cnccn1 | > 333 | > 333 | 53 | –
Cc1nc2c3ccccc3c3ccccc3n2c1C(=O)NCc1cn(-c2ccc([N+](=O)[O-])cc2Br)nn1 | 180 (≈ 100 µg/mL) | 180 (≈ 100 µg/mL) | – | –
O=C(Cc1ccc(Br)cc1)Nc1nc2ccccc2c2ccccc12 | > 256 | > 256 | > 50 | –
O=C(/C=C/c1ccccc1)Nc1nc2ccccc2c2ccccc12 | > 308 | > 308 | – | –
Cc1nc2c3ccccc3c3ccccc3n2c1C(=O)NCc1cn(-c2cccc([N+](=O)[O-])c2)nn1 | 84.3 (≈ 40.2 µg/mL) | 87.4 (≈ 41.7 µg/mL) | 71.9 | –
C#CCNC(=O)c1c(C)nc2c3ccccc3c3ccccc3n12 | > 319 | > 319 | – | –
O=C(Cc1ccccc1)Nc1nc2ccccc2c2ccccc12 | 294 (≈ 91.8 µg/mL) | 267 (≈ 83.5 µg/mL) | > 50 | –
Nc1cccc(C(=O)Nc2nc3ccccc3c3ccccc23)c1 | 150 (≈ 46.9 µg/mL) | 151 (≈ 47.2 µg/mL) | 56.9 | –
O=C(Nc1nc2ccccc2c2ccccc12)c1ccccc1I | > 236 | > 236 | – | –
Nc1ccc(C(=O)Nc2nc3ccccc3c3ccccc23)cc1 | 78.3 (≈ 24.5 µg/mL) | 85.8 (≈ 26.9 µg/mL) | 32.1 | –
CCCCCC(=O)Nc1nc2ccccc2c2ccccc12 | > 342 | 79.8 (≈ 23.3 µg/mL) | 79.5 | –
COc1ccc(-n2cc(CNC(=O)c3c(C)nc4c5ccccc5c5ccccc5n34)nn2)c([N+](=O)[O-])c1 | 94 (≈ 47.7 µg/mL) | 106 (≈ 53.6 µg/mL) | – | –
O=C(Nc1ccc(Cl)cn1)c1cccc(C(F)(F)F)c1 | – | – | – | MIC [5]: 109 µM (≈ 32.7 µg/mL)
Cc1nc2c3ccccc3c3ccccc3n2c1C(=O)NCc1cn(-c2cccc(C(F)(F)F)c2)nn1 | 184 (≈ 92 µg/mL) | 89.5 (≈ 44.8 µg/mL) | 82.3 | –
O=C(Cc1c[nH]c2ccccc12)Nc1nc2ccccc2c2ccccc12 | 125 (≈ 44.1 µg/mL) | 69 (≈ 24.2 µg/mL) | 32.1 | –

Structure (SMILES) | MIC [1] [µM] | MIC [2] [µM] | CC50 [3] [µM] | other results
CCc1ccc(-n2cc(CNC(=O)c3c(C)nc4c5ccccc5c5ccccc5n34)nn2)cc1 | > 217 | > 217 | – | –
CCc1nc2ccc(C)cn2c1C(=O)NCCOc1ccc(N2CCC(=NOC)CC2)cc1 | – | – | – | MIC [6]: < 0.035 µM
Cc1nc2c3ccccc3c3ccccc3n2c1C(=O)NCc1cn(-c2ccc(Cl)c(Cl)c2[N+](=O)[O-])nn1 | > 183 | > 183 | – | –
Cc1nc2c3ccccc3c3ccccc3n2c1C(=O)NCc1cn(-c2ccc(C(F)(F)F)cc2)nn1 | > 200 | 93 (≈ 46.5 µg/mL) | 84.4 | –
CCCCCCCC(=O)Nc1nc2ccccc2c2ccccc12 | > 312 | 300 (≈ 96.2 µg/mL) | > 50 | –
Cc1cc(C)cc(-n2cc(CNC(=O)c3c(C)nc4c5ccccc5c5ccccc5n34)nn2)c1 | > 217 | 208 (≈ 95.9 µg/mL) | 90.7 | –
O=C(Nc1nc2ccccc2c2ccccc12)c1cccc(Cl)c1 | > 300 | > 300 | – | –
N#Cc1ccc(Cn2cc(CNC(=O)c3cn4ccccc4n3)nn2)cc1 | – | – | – | MIC [7]: 1560 µM (≈ 558 µg/mL)
O=C(CCCc1c[nH]c2ccccc12)Nc1nc2ccccc2c2ccccc12 | 70.6 (≈ 26.8 µg/mL) | 218 (≈ 82.8 µg/mL) | 30 | –
Cc1nc2c3ccccc3c3ccccc3n2c1C(=O)NCc1cn(-c2ccccc2Cl)nn1 | > 214 | > 214 | – | –
C#CCCC(=O)Nc1nc2ccccc2c2ccccc12 | > 365 | > 365 | 22.6 | –
O=C(NCc1ccc(N2CCC(Cl)CC2)cc1)c1cc([N+](=O)[O-])cc([N+](=O)[O-])c1 | – | – | – | MIC [6]: 0.038 µM (≈ 0.0159 µg/mL)
Cc1ccc(-n2cc(CNC(=O)c3c(C)nc4c5ccccc5c5ccccc5n34)nn2)cc1C | 41.5 (≈ 19.1 µg/mL) | 78.8 (≈ 36.3 µg/mL) | – | –
COc1nc2ccc(Br)cc2cc1[C@@H](c1ccccc1)[C@@](O)(CCN(C)C)c1cccc2ccccc12 [BEDAQUILINE] | 0.054 (≈ 0.03 µg/mL) | 0.216 (≈ 0.12 µg/mL) | – | –
NNC(=O)c1ccncc1 [ISONIAZID] | 2.62 (≈ 0.36 µg/mL) | 560 (≈ 76.8 µg/mL) | – | –
CO[C@H]1/C=C/O[C@@]2(C)Oc3c(C)c(O)c4c(O)c(c(/C=N/N5CCN(C)CC5)c(O)c4c3C2=O)NC(=O)/C(C)=C\C=C\[C@H](C)[C@H](O)[C@@H](C)[C@@H](O)[C@@H](C)[C@H](OC(C)=O)[C@@H]1C [RIFAMPIN] | 0.073 (≈ 0.0601 µg/mL) | 0.145 (≈ 0.119 µg/mL) | – | –
